ChEMBL document CHEMBL1154352, “Toll-like receptor 7 selective synthetic oligoribonucleotide agonists: synthesis and structure-activity relationship studies” (J Med Chem, 2009)
Calls of active or inactive are those of the source. The rule behind the calls is not given here.

Assays:
Homo sapiens [1] = species: Homo sapiens; test: Immunostimulatory activity in human mDC assessed as induction of IL6 at 100 ug/ml after 24 hrs; format: functional
Procedure, shortened: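 Human mDCs isolated from PBMCs by CD19+ B-cell depletion then BDCA1 positive selection; plated at 1 × 10^6 cells/mL, compounds in PBS, 37 °C for 24 h; supernatant cytokines by human Luminex multiplex. Representative of four independent experiments.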

PBMC [2] = test: Immunomodulatory activity in human PBMC assessed as induction of TNFalpha at 100 ug/ml after 24 hrs; format: functional, cell-based
Procedure, shortened: (§1)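 Human PBMCs plated at 5 × 10^6 cells/mL; compounds dissolved in PBS added at various concentrations, 37 °C for 24 h. Supernatant cytokines/chemokines quantified with human Luminex multiplex kit.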

[3] = biological target: T1, Toll-like receptor 7 (Homo sapiens) (UniProt Q9NYK1); test: Activation of human TLR7 expressed in HEK293XL assessed as fold induction of NF-kappaB activity at 50 ug/ml after 18 hrs by reporter gene assay relative to control
T1 sequence (whole entry): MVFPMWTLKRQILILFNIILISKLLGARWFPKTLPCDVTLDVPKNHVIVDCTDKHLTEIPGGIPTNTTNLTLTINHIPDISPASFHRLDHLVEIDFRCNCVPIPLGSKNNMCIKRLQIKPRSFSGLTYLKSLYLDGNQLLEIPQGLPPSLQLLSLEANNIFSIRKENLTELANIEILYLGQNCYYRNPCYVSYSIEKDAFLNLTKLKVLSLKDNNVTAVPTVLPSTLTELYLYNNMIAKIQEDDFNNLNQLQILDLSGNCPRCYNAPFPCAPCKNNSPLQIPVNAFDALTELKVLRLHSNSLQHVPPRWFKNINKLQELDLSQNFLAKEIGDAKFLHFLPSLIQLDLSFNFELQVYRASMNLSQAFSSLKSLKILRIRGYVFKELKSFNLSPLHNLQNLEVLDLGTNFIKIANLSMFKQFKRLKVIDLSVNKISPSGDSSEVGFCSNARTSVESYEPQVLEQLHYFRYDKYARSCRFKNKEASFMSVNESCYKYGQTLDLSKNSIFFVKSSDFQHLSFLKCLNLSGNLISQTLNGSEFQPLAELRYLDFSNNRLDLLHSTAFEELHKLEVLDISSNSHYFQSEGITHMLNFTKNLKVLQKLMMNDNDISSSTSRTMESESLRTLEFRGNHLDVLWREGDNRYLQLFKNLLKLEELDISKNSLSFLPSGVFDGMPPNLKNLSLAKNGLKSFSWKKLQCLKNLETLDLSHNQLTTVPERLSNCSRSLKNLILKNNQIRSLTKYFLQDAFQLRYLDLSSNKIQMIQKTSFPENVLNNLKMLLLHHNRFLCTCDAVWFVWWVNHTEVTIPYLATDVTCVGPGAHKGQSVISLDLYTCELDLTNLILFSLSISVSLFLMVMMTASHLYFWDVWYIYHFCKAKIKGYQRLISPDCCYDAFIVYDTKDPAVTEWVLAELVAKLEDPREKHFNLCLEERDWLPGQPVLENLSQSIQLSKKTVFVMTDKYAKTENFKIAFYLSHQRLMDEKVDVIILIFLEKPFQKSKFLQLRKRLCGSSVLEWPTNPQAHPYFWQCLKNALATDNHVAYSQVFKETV
Procedure, shortened: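 HEK293 cells stably expressing human TLR7 or TLR8, transiently transfected with SEAP reporter plasmid; medium replaced, SIMRA compounds added, 18 h incubation. Supernatant SEAP measured by QuantiBlue; expressed as fold increase in NF-κB activity over PBS control. Tabulated data at 50 μg/mL, representative of three independent experiments.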

PBMC [4] = test: Immunomodulatory activity in human PBMC assessed as induction of IL12 at 50 ug/ml after 24 hrs; format: functional, cell-based; procedure, shortened: as §1
PBMC [5] = test: Immunomodulatory activity in human PBMC assessed as induction of IL1-beta at 50 ug/ml after 24 hrs; format: functional, cell-based; procedure, shortened: as §1
Homo sapiens [6] = species: Homo sapiens; test: Immunostimulatory activity in human pDC assessed as induction of IL6 at 100 ug/ml after 24 hrs; format: functional
Procedure, shortened: (§2)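 Human pDCs plated at 1 × 10^6 cells/mL; compounds in PBS added, 37 °C for 24 h; supernatant cytokines/chemokines by human Luminex multiplex kit.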

PBMC [7] = test: Immunomodulatory activity in human PBMC assessed as induction of MCP1 at 50 ug/ml after 24 hrs; format: functional, cell-based; procedure, shortened: as §1
Homo sapiens [8] = species: Homo sapiens; test: Immunostimulatory activity in human pDC assessed as induction of IP10 at 100 ug/ml after 24 hrs; format: functional; procedure, shortened: as §2
[9] = biological target: T2, Toll-like receptor 9 (Mus musculus) (UniProt Q9EQU3); test: Activation of mouse TLR9 expressed in HEK293 assessed as induction of NF-kappaB activity reporter gene assay; format: cell-based
T2 sequence (whole entry): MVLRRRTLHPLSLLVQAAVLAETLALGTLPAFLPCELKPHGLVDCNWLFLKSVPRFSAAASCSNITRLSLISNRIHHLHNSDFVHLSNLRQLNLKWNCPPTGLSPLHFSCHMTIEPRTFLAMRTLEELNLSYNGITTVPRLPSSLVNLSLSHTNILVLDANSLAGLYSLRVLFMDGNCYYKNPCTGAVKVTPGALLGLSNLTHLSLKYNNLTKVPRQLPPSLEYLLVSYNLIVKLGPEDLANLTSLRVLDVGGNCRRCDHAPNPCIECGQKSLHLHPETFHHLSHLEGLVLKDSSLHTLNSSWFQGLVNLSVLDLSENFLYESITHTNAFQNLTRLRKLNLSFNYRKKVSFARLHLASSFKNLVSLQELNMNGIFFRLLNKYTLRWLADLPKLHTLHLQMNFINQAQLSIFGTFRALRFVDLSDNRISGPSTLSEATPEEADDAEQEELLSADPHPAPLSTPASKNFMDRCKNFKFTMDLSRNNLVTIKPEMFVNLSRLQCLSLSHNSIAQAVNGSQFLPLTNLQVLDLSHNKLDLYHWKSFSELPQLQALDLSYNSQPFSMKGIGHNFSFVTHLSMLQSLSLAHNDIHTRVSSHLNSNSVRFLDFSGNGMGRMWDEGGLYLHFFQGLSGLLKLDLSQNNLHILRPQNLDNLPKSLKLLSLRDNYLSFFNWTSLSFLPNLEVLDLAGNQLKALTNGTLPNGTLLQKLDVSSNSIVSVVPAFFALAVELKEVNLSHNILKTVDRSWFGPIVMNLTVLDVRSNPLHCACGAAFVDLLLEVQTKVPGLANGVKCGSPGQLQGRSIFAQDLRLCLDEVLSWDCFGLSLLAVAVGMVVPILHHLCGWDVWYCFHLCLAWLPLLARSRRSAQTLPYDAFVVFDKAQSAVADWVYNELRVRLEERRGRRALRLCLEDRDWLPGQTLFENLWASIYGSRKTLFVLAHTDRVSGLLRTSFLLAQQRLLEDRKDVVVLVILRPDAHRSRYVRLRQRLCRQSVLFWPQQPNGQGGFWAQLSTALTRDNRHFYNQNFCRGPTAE

Homo sapiens [10] = species: Homo sapiens; test: Immunostimulatory activity in human pDC assessed as induction of IFNalpha at 100 ug/ml after 24 hrs; format: functional; procedure, shortened: as §2
PBMC [11] = test: Immunomodulatory activity in human PBMC assessed as induction of IL6 at 50 ug/ml after 24 hrs; format: functional, cell-based; procedure, shortened: as §1

Nc1ccn([C@@H]2O[C@H](COP(=O)(S)O[C@H]3[C@@H](O)[C@H](n4cnc5c(N)ncnc54)O[C@@H]3COP(=O)(S)O[C@H]3[C@@H](O)[C@H](n4cnc5c(N)ncnc54)O[C@@H]3CO)[C@@H](OP(=O)(S)OC[C@H]3O[C@@H](n4ccc(=O)[nH]c4=O)[C@H](O)[C@@H]3OP(=O)(S)OC[C@H]3O[C@@H](n4ccc5c(=O)[nH]c(N)nc54)[C@H](O)[C@@H]3OP(=O)(S)OC[C@H]3O[C@@H](n4cnc5c(N)ncnc54)[C@H](O)[C@@H]3OP(=O)(S)OC[C@H]3O[C@@H](n4ccc(N)nc4=O)[C@H](O)[C@@H]3OP(=O)(S)OC[C@H]3O[C@@H](n4ccc5c(=O)[nH]c(N)nc54)[C@H](O)[C@@H]3OP(=O)(S)OC[C@H]3O[C@@H](n4ccc(N)nc4=O)[C@H](O)[C@@H]3OP(=O)(S)OC[C@H]3O[C@@H](n4ccc(=O)[nH]c4=O)[C@H](O)[C@@H]3OP(=O)(S)OC[C@H]3O[C@@H](n4ccc(=O)[nH]c4=O)[C@H](O)[C@@H]3OP(=O)(S)OCC(O)COP(=O)(S)O[C@H]3[C@@H](O)[C@H](n4ccc(=O)[nH]c4=O)O[C@@H]3COP(=O)(S)O[C@H]3[C@@H](O)[C@H](n4ccc(=O)[nH]c4=O)O[C@@H]3COP(=O)(S)O[C@H]3[C@@H](O)[C@H](n4ccc(N)nc4=O)O[C@@H]3COP(=O)(S)O[C@H]3[C@@H](O)[C@H](n4ccc5c(=O)[nH]c(N)nc54)O[C@@H]3COP(=O)(S)O[C@H]3[C@@H](O)[C@H](n4ccc(N)nc4=O)O[C@@H]3COP(=O)(S)O[C@H]3[C@@H](O)[C@H](n4cnc5c(N)ncnc54)O[C@@H]3COP(=O)(S)O[C@H]3[C@@H](O)[C@H](n4ccc5c(=O)[nH]c(N)nc54)O[C@@H]3COP(=O)(S)O[C@H]3[C@@H](O)[C@H](n4ccc(=O)[nH]c4=O)O[C@@H]3COP(=O)(S)O[C@H]3[C@@H](O)[C@H](n4ccc(N)nc4=O)O[C@@H]3COP(=O)(S)O[C@H]3[C@@H](O)[C@H](n4cnc5c(N)ncnc54)O[C@@H]3COP(=O)(S)O[C@H]3[C@@H](O)[C@H](n4cnc5c(N)ncnc54)O[C@@H]3CO)[C@H]2O)c(=O)n1 (some centres not stated)
Activity (Homo sapiens [1]): Active
Activity (PBMC [2]): 20.3 pg/mL
fold change (FC) [3]: 21.5
Activity (PBMC [4]): 223 pg/mL
Activity (PBMC [5]): 47 pg/mL
Activity (Homo sapiens [6]): Active
Activity (PBMC [7]): 42100 pg/mL
Activity (Homo sapiens [8]): Active
Activity [9]: inactive
Activity (Homo sapiens [10]): Active
Activity (PBMC [11]): 791 pg/mL

Nc1ccn([C@@H]2O[C@H](CO[C@H]3[C@@H](O)[C@H](n4cnc5c(N)ncnc54)O[C@@H]3COP(=O)(S)O[C@H]3[C@@H](O)[C@H](n4ccc5c(=O)[nH]c(N)nc54)O[C@@H]3COP(=O)(S)O[C@H]3[C@@H](O)[C@H](n4ccc(=O)[nH]c4=O)O[C@@H]3COP(=O)(S)O[C@H]3[C@@H](O)[C@H](n4cnc5c(N)ncnc54)O[C@@H]3COP(=O)(S)O[C@H]3[C@@H](O)[C@H](n4ccc5c(=O)[nH]c(N)nc54)O[C@@H]3COP(=O)(S)O[C@H]3[C@@H](O)[C@H](n4ccc(=O)[nH]c4=O)O[C@@H]3CO)[C@@H](OP(=O)(S)OC[C@H]3O[C@@H](n4ccc5c(=O)[nH]c(N)nc54)[C@H](O)[C@@H]3OP(=O)(S)OC[C@H]3O[C@@H](n4cnc5c(N)ncnc54)[C@H](O)[C@@H]3OP(=O)(S)OC[C@H]3O[C@@H](n4ccc(=O)[nH]c4=O)[C@H](O)[C@@H]3OP(=O)(S)OC[C@H]3O[C@@H](n4ccc(=O)[nH]c4=O)[C@H](O)[C@@H]3OP(=O)(S)OCC(O)COP(=O)(S)O[C@H]3[C@@H](O)[C@H](n4ccc(=O)[nH]c4=O)O[C@@H]3COP(=O)(S)O[C@H]3[C@@H](O)[C@H](n4ccc(=O)[nH]c4=O)O[C@@H]3COP(=O)(S)O[C@H]3[C@@H](O)[C@H](n4cnc5c(N)ncnc54)O[C@@H]3COP(=O)(S)O[C@H]3[C@@H](O)[C@H](n4ccc5c(=O)[nH]c(N)nc54)O[C@@H]3COP(=O)(S)O[C@H]3[C@@H](O)[C@H](n4ccc(N)nc4=O)O[C@@H]3CO[C@H]3[C@@H](O)[C@H](n4cnc5c(N)ncnc54)O[C@@H]3COP(=O)(S)O[C@H]3[C@@H](O)[C@H](n4ccc5c(=O)[nH]c(N)nc54)O[C@@H]3COP(=O)(S)O[C@H]3[C@@H](O)[C@H](n4ccc(=O)[nH]c4=O)O[C@@H]3COP(=O)(S)O[C@H]3[C@@H](O)[C@H](n4cnc5c(N)ncnc54)O[C@@H]3COP(=O)(S)O[C@H]3[C@@H](O)[C@H](n4ccc5c(=O)[nH]c(N)nc54)O[C@@H]3COP(=O)(S)O[C@H]3[C@@H](O)[C@H](n4ccc(=O)[nH]c4=O)O[C@@H]3CO)[C@H]2O)c(=O)n1 (some centres not stated)
Activity (Homo sapiens [1]): Active
Activity (PBMC [2]): 0 pg/mL
fold change (FC) [3]: 17.5
Activity (PBMC [4]): 434 pg/mL
Activity (PBMC [5]): 306 pg/mL
Activity (Homo sapiens [6]): Active
Activity (PBMC [7]): 56000 pg/mL
Activity (Homo sapiens [8]): Active
Activity [9]: inactive
Activity (Homo sapiens [10]): Active
Activity (PBMC [11]): 2760 pg/mL
